Results: ChEMBL document CHEMBL3875158, “Synthesis and biological evaluation of 4-(2-(dimethylamino)ethoxy)benzohydrazide derivatives as inhibitors of Entamoeba histolyica” (Eur J Med Chem, 2016)

Key:
Entamoeba histolytica = assay: Antiamoebic activity against Entamoeba histolytica HM-1:IMSS trophozoites incubated for 10 mins under nitrogen gassed condition measured after 72 hrs by eosin staining based micro dilution method; type: functional
Outline: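 Microdilution in 96-well plates with trophozoites in Diamond TYIS-33 medium at 10^5 cells per mL. Compounds dissolved in ethanol (level non-inhibitory to amoebae), stock 1 mg/mL, tested in triplicate. Plate sealed, gassed with nitrogen 10 min, incubated 37 °C for 72 h. Then medium removed, washed with 0.9% NaCl, methanol-fixed and stained with 0.5% aqueous eosin for 15 min, OD read at 490 nm. IC50 from non-linear regression of % inhibition versus control. At least two independent experiments.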

[1] = Cytotoxicity against human A549 cells assessed as reduction in cell viability after 48 hrs by MTT assay; type: toxicity, cell-based
Outline: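 Cells seeded at 8000/well in Ham's F-12 with 10% FBS and grown to 80–90% confluence. Medium then replaced with drug-containing medium with 1% FBS; drug range […], each concentration in triplicate, medium-only negative controls. Stocks made in ethanol, diluted in medium. Incubated at 37 °C, 5% CO2 for 48 h. MTT (5 mg/ml) added for 4 h, formazan dissolved in DMSO, absorbance read at 560 nm with 670 nm reference. Viability relative to controls; IC50 from concentration–viability plot.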

| SMILES | IC50 (Entamoeba histolytica) [µM] | IC50 at 48 h [1] [µM] |
| --- | --- | --- |
| COc1cc(/C=N/NC(=O)c2ccc(OCCN(C)C)cc2)ccc1O | 2.41 |  |
| CN(C)CCOc1ccc(C(=O)N/N=C/c2ccc(O)c(O)c2)cc1 | 6.4 |  |
| CN(C)CCOc1ccc(C(=O)N/N=C/c2ccc([N+](=O)[O-])cc2)cc1 | 2.4 |  |
| CCOc1ccc(/C=N/NC(=O)c2ccc(OCCN(C)C)cc2)cc1 | 3.77 |  |
| CN(C)CCOc1ccc(C(=O)N/N=C/c2ccc(Cl)c(Cl)c2)cc1 | 2.81 |  |
| CC(C)Oc1ccc(/C=N/NC(=O)c2ccc(OCCN(C)C)cc2)cc1 | 7.65 |  |
| Cc1ccsc1/C=N/NC(=O)c1ccc(OCCN(C)C)cc1 | 4.98 |  |
| CCc1ccc(/C=N/NC(=O)c2ccc(OCCN(C)C)cc2)cc1 | 5.65 |  |
| CC(C)c1ccc(/C=N/NC(=O)c2ccc(OCCN(C)C)cc2)cc1 | 3.45 |  |
| COc1c(O)ccc(/C=N/NC(=O)c2ccc(OCCN(C)C)cc2)c1Br | 3.61 |  |
| CN(C)CCOc1ccc(C(=O)N/N=C/c2cccc([N+](=O)[O-])c2)cc1 | 2.8 |  |
| COc1cc(/C=N/NC(=O)c2ccc(OCCN(C)C)cc2)ccc1OC(C)C | 4.13 |  |
| COc1ccc(/C=N/NC(=O)c2ccc(OCCN(C)C)cc2)cc1OC | 2.69 |  |

Further lines, with some results ahead:

| IC50 (Entamoeba histolytica) [µM] | SMILES | IC50 at 48 h [1] [µM] |
| --- | --- | --- |
| 1.81 | COc1ccc(OC)c(/C=N/NC(=O)c2ccc(OCCN(C)C)cc2)c1 | 110 |
| 1.76 | CN(C)CCOc1ccc(C(=O)N/N=C/c2ccccc2O)cc1 | 404 |
| 1.89 | Cc1ncc([N+](=O)[O-])n1CCO [METRONIDAZOLE] | > 100 |
| 1.86 | Cc1ccc(/C=N/NC(=O)c2ccc(OCCN(C)C)cc2)cc1 | 475 |
| 2.21 | CN(C)CCOc1ccc(C(=O)N/N=C/c2ccc(O)cc2)cc1 |  |
| 1.17 | CN(C)CCOc1ccc(C(=O)N/N=C/c2cc(Br)c(O)c(Br)c2)cc1 | 281 |
| 0.23 | CN(C)CCOc1ccc(C(=O)N/N=C/c2ccccc2Cl)cc1 | 134 |
| 0.79 | COc1cc(/C=N/NC(=O)c2ccc(OCCN(C)C)cc2)ccc1OC(C)=O | 186 |
| 1.01 | CN(C)CCOc1ccc(C(=O)N/N=C/c2cccc(Cl)c2)cc1 | 140 |
| 1.43 | CN(C)CCOc1ccc(C(=O)N/N=C/c2ccccc2)cc1 | 268 |
| 1.14 | CCOC(OCC)c1ccc(/C=N/NC(=O)c2ccc(OCCN(C)C)cc2)cc1 | 172 |
| 1.06 | CN(C)CCOc1ccc(C(=O)N/N=C/c2ccc3c(c2)OCO3)cc1 | 548 |
| 2.37 | CN(C)CCOc1ccc(C(=O)N/N=C/c2ccccn2)cc1 |  |
| 1.89 | Cc1cc(C)c(/C=N/NC(=O)c2ccc(OCCN(C)C)cc2)c(C)c1 | 81.7 |
| 1.53 | COc1ccc(/C=N/NC(=O)c2ccc(OCCN(C)C)cc2)cc1 | 126 |
| 0.79 | CN(C)CCOc1ccc(C(=O)N/N=C/c2ccc(Cl)cc2)cc1 | 69.4 |
| 1.89 | CN(C)CCOc1ccc(C(=O)N/N=C/c2ccc(N(C)C)cc2)cc1 | 481 |
